Measurements published in ChEMBL document CHEMBL4011636, “Utilization of an Active Site Mutant Receptor for the Identification of Potent and Selective Atypical 5-HT2C Receptor Agonists” (J Med Chem, 2017).
The source made the active and inactive calls.

Legend:
[1] = Drug uptake in Sprague-Dawley rat brain at 30 mg/kg, po measured at 1 hr post dose by LC/MS-MS analysis; type: ADME, organism-based; details: read-out: Drug uptake
Summary of the method: (§1)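 Male rats given 30 mg/kg orally in 0.15% docusate sodium/2% PVP-K/97.85% water. Plasma and brain were sampled at a single time point after dosing. Brain was diluted 1:2 (vol/weight) with water before homogenization (dilution factor 3). Concentrations were measured by LC/MS−MS after acetonitrile protein precipitation. Values are the average of three animals; B/P is the brain to plasma ratio.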

[2] = target: T1, 5-hydroxytryptamine receptor 2B (Homo sapiens, UniProt P41595); experiment: Agonist activity at recombinant human 5-HT2B receptor expressed in HEK293E cells assessed as induction of intracellular Ca2+ levels after 90 secs by Fluo-4-dye based FLIPR assay; type: cell-based, HEK293
Summary of the method: (§2)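 HEK293E cells stably expressing human receptor (VNV isoform for 5-HT2C; ~400−795 fmol/mg protein), grown in DMEM with 10% dialyzed FBS and G418. Cells plated at 20 000/well in serum-free DMEM overnight at 37 °C, then loaded 1 h at room temperature with 5 μM Fluo-4 in HBSS/25 mM HEPES. Eleven compound concentrations added on FLIPR, Ca2+ signal read for 90 s. EC50 from a four-parameter logistic fit, at least triplicate.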

[3] = target: 5-hydroxytryptamine receptor 2A (Homo sapiens, UniProt P28223); experiment: Agonist activity at recombinant human 5-HT2A receptor expressed in HEK293E cells assessed as induction of intracellular Ca2+ levels after 90 secs by Fluo-4-dye based FLIPR assay; type: cell-based, HEK293; summary of the method: as §2
[4] = target: T2, 5-hydroxytryptamine receptor 2C (Homo sapiens) (UniProt P28335); experiment: Intrinsic activity at recombinant human 5-HT2C receptor expressed in HEK293E cells assessed as induction of intracellular Ca2+ levels after 90 secs by Fluo-4-dye based FLIPR assay relative to serotonin; type: functional, cell-based; details: HEK293
T2 sequence (whole entry): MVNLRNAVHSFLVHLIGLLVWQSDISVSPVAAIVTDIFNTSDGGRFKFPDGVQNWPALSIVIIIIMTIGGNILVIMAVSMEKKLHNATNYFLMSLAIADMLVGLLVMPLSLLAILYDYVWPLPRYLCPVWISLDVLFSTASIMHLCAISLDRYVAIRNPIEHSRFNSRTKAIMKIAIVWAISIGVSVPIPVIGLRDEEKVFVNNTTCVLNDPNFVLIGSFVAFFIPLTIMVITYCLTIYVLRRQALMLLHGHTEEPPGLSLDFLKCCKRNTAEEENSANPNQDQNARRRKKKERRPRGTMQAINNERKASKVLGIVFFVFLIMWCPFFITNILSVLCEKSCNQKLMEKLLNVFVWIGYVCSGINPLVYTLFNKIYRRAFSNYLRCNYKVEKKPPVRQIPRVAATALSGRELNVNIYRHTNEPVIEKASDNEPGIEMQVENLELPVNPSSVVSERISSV
Summary of the method: (§3)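 FLIPR Fluo-4 Ca2+ assay in HEK293E cells stably expressing the human receptor (VNV isoform for 5-HT2C), eleven-point concentration series, 90 s read. Response normalized to 3 μM serotonin on the same plate (defined as IA = 1). Intrinsic activity taken from a four-parameter logistic fit.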

[5] = target: T3, 5-hydroxytryptamine receptor 2C (Homo sapiens, UniProt P28335); experiment: Agonist activity at recombinant human 5-HT2C receptor expressed in HEK293E cells assessed as induction of intracellular Ca2+ levels after 90 secs by Fluo-4-dye based FLIPR assay; type: functional, cell-based, HEK293; summary of the method: as §2
T3 sequence (P28335 whole entry): T2 sequence (whole entry)

[6] = Metabolic stability in human liver microsomes assessed as parent compound remaining at […] after 10 mins; type: ADME, microsome; details: read-out: Stability
[7] = Metabolic stability in rat liver microsomes assessed as parent compound remaining at […] after 10 mins; type: ADME, microsome; details: read-out: Stability
[8] = Permeability of compound at pH 5.5 by PAMPA; type: physicochemical; details: read-out: permeability
[9] = Permeability of compound at pH 7.4 by PAMPA; type: physicochemical; details: read-out: permeability
[10] = Permeability across basolateral to apical side in human Caco2 cells; type: ADME, cell-based; details: Caco-2, read-out: permeability
[11] = Permeability across apical to basolateral side in human Caco2 cells; type: ADME, cell-based; details: Caco-2, read-out: permeability
[12] = Efflux ratio of permeability across basolateral to apical side in human Caco2 cells; type: ADME, cell-based; details: Caco-2
[13] = Protein binding in human plasma; type: ADME, cell-free; details: read-out: PPB (converted)
[14] = Protein binding in rat plasma; type: ADME, cell-free; details: read-out: PPB (converted)
[15] = Half life in human microsomes; type: ADME, Microsome
[16] = Half life in rat microsomes; type: ADME, Microsome
[17] = Plasma concentration in Sprague-Dawley rat at 30 mg/kg, po measured at 1 hr post dose by LC/MS-MS analysis; type: ADME, organism-based; summary of the method: as §1
[18] = Ratio of drug uptake in Sprague-Dawley rat brain to plasma at 30 mg/kg, po measured at 1 hr post dose by LC/MS-MS analysis; type: ADME, organism-based; details: read-out: BPR; summary of the method: as §1
[19] = Drug uptake in Sprague-Dawley rat brain at 30 mg/kg, po measured at 2 hrs post dose by LC/MS-MS analysis; type: ADME, organism-based; details: read-out: Drug uptake; summary of the method: as §1
[20] = Plasma concentration in Sprague-Dawley rat at 30 mg/kg, po measured at 2 hrs post dose by LC/MS-MS analysis; type: ADME, organism-based; summary of the method: as §1
[21] = Ratio of drug uptake in Sprague-Dawley rat brain to plasma at 30 mg/kg, po measured at 2 hrs post dose by LC/MS-MS analysis; type: ADME, organism-based; details: read-out: BPR; summary of the method: as §1
Rattus norvegicus [22] = experiment: Antiobesity activity in ad libitum feeding Sprague-Dawley rat model assessed as reduction in food pellet consumption at 10 mg/kg, po administered at 60 mins prior to the onset of the dark cycle followed by incubation for first 8 hrs in light cycle and 12 hrs in dark cycle; type: functional; parameters: scale not given: the % may be the effect or the level left
Summary of the method: (§4)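 Male Sprague Dawley rats (~225 g; n = 6), trained in operant chambers, dosed orally with compound or vehicle (14% PPG, 1% Tween, 85% water) 60 min before dark onset. Food intake was monitored in individual boxes for 20 h (12 h dark plus first 8 h light). Percent reduction was computed from drug-treated versus vehicle-treated total intake.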

Rattus norvegicus [23] = experiment: Antiobesity activity in ad libitum feeding Sprague-Dawley rat model assessed as reduction in food intake at 30 mg/kg, po administered at 60 mins prior to the onset of the dark cycle followed by incubation for first 8 hrs in light cycle and 12 hrs in dark cycle; type: functional; parameters: scale not given: the % may be the effect or the level left; summary of the method: as §4
[24] = target: T1, 5-hydroxytryptamine receptor 2B; experiment: Intrinsic activity at recombinant human 5-HT2B receptor expressed in HEK293E cells assessed as induction of intracellular Ca2+ levels after 90 secs by Fluo-4-dye based FLIPR assay relative to serotonin; type: functional, cell-based; details: HEK293; summary of the method: as §3
[25] = Plasma concentration in Sprague-Dawley rat at 30 mg/kg, po measured at 3 hrs post dose by LC/MS-MS analysis; type: ADME, organism-based; summary of the method: as §1
[26] = Drug uptake in Sprague-Dawley rat brain at 30 mg/kg, po measured at 3 hrs post dose by LC/MS-MS analysis; type: ADME, organism-based; details: read-out: Drug uptake; summary of the method: as §1
[27] = Ratio of drug uptake in Sprague-Dawley rat brain to plasma at 30 mg/kg, po measured at 3 hrs post dose by LC/MS-MS analysis; type: ADME, organism-based; details: read-out: BPR; summary of the method: as §1
Rattus norvegicus [28] = experiment: Antiobesity activity in ad libitum feeding Sprague-Dawley rat model assessed as reduction in food pellet consumption administered po at 60 mins prior to the onset of the dark cycle followed by incubation for first 8 hrs in light cycle and 12 hrs in dark cycle; type: functional, organism-based; summary of the method: as §4
Rattus norvegicus [29] = experiment: Antiobesity activity in ad libitum feeding Sprague-Dawley rat model assessed as reduction in food pellet consumption at 3 to 10 mg/kg, po administered at 60 mins prior to the onset of the dark cycle measured at first 4 hrs post last dose; type: functional, organism-based
Summary of the method: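 Male Sprague Dawley rats (n = 6) dosed orally 60 min before dark onset with 3 or 10 mg/kg, in vehicle of 14% PPG, 1% Tween, 85% water. Food pellet consumption was recorded in operant boxes and compared with vehicle over the first 4 h.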

Rattus norvegicus [30] = experiment: Antiobesity activity in ad libitum feeding Sprague-Dawley rat model assessed as reduction in food pellet consumption at 30 mg/kg, po administered at 60 mins prior to the onset of the dark cycle followed by incubation for first 8 hrs in light cycle and 12 hrs in dark cycle; type: functional; parameters: scale not given: the % may be the effect or the level left; summary of the method: as §4
Rattus norvegicus [31] = experiment: Antiobesity activity in ad libitum feeding Sprague-Dawley rat model assessed as reduction in food intake at 30 mg/kg, po administered at 60 mins prior to the onset of the dark cycle followed by incubation for first 8 hrs in light cycle and 12 hrs in dark cycle in presence of 5-HT2C anatgonist SB-243213; type: functional; parameters: scale not given: the % may be the effect or the level left
Rattus norvegicus [32] = experiment: Toxicity in ad libitum feeding Sprague-Dawley rat model assessed as effect on locomotor activity at 3 to 30 mg/kg, po administered at 60 mins prior to the onset of the dark cycle followed by incubation for first 8 hrs in light cycle and 12 hrs in dark cycle; type: organism-based; details: in vivo
Rattus norvegicus [33] = experiment: Toxicity in ad libitum feeding Sprague-Dawley rat model assessed as reduction in water intake at 3 to 30 mg/kg, po administered at 60 mins prior to the onset of the dark cycle followed by incubation for first 8 hrs in light cycle and 12 hrs in dark cycle; type: organism-based; details: in vivo
Rattus norvegicus [34] = experiment: Antiobesity activity in ad libitum feeding Sprague-Dawley rat model assessed as reduction in food intake at 10 mg/kg, po administered at 60 mins prior to the onset of the dark cycle followed by incubation for first 8 hrs in light cycle and 12 hrs in dark cycle; type: functional; parameters: scale not given: the % may be the effect or the level left; summary of the method: as §4
[35] = Agonist activity at recombinant human 5-HT2C receptor D134A mutant expressed in HEK293E cells assessed as induction of intracellular Ca2+ levels after 90 secs by Fluo-4-dye based FLIPR assay; type: cell-based; details: HEK293

5-hydroxytryptamine receptor 2A, sequence (P28223 whole entry): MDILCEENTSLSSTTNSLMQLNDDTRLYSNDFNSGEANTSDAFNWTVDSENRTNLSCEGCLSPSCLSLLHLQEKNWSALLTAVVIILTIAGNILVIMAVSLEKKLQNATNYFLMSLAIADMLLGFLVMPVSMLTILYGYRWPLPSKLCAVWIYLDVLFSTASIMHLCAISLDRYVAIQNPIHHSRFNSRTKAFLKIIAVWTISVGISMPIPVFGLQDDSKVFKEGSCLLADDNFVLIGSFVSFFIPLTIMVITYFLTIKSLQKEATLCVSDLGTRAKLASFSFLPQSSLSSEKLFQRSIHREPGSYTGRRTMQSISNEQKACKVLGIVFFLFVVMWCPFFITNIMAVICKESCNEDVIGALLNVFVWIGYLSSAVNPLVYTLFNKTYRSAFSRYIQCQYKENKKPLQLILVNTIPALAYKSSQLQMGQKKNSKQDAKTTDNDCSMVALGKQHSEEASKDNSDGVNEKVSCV
T1 sequence (P41595 whole entry, canonical isoform): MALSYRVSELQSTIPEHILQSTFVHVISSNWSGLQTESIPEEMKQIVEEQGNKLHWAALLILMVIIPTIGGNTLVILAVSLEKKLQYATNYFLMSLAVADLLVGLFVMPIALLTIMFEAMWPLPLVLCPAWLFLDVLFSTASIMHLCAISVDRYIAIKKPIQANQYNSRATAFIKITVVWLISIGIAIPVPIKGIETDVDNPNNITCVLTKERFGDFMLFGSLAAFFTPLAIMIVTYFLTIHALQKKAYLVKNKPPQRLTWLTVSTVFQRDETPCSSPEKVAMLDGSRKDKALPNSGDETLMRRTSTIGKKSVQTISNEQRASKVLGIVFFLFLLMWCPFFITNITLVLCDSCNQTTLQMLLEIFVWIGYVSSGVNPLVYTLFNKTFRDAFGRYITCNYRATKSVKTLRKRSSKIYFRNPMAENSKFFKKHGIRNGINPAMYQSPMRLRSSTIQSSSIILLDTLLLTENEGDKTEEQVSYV

Structure (SMILES) | EC50 [2] [µM] | EC50 [3] [µM] | Intrinsic activity [4] | EC50 [5] [µM] | remaining at 10 min [6] [%] | remaining at 10 min [7] [%] | Papp [8] [×10⁻⁶ cm/s] | Papp [9] [×10⁻⁶ cm/s] | Papp B→A [10] [×10⁻⁶ cm/s] | Papp A→B [11] [×10⁻⁶ cm/s] | efflux ratio [12] | fraction unbound [13] | fraction unbound [14] | half-life [15] [min] | half-life [16] [min] | also measured
Cc1[nH]c(-c2cccc3ccccc23)cc1C(=O)N1CCC(CO)CC1 | > 10 | > 10 | 0.9 | 0.012 | 76 | 44 | 62.4 | 49.2 | 21.9 | 17.2 | 1.3 | 0.017 | 0.075 | 41 | 11 | concentration at 1 h [1]: 202 nM; concentration at 1 h [17]: 1140 nM; Kp at 1 h [18]: 0.2
Cn1nc(-c2cccc3ccccc23)cc1C(=O)N1CCC(CO)CC1 | > 10 | 0.075 | 1 | 0.006 | 92 | 37 | 58.8 | 61.3 | 16.8 | 32.3 | 0.5 | 0.023 | 0.076 | 36 | 8 | concentration at 2 h [19]: 721 nM; concentration at 2 h [20]: 2480 nM; Kp at 2 h [21]: 0.3
Cc1c(C(=O)NN2CCCCC2)nn(-c2ccc(Cl)cc2Cl)c1-c1ccc(Cl)cc1 [RIMONABANT] |  |  |  |  |  |  |  |  |  |  |  |  |  |  |  | Activity (Rattus norvegicus [22]): 27%
CCn1nc(-c2cccc3cccnc23)cc1-c1ccc(N)nn1 | 0.048 | 0.635 | 0.8 | 0.005 | 61 |  | 72.7 | 88.9 | 52.8 | 77.7 | 0.7 | 0.062 | 0.079 | 16 | 25 | Activity (Rattus norvegicus [23]): 38%; Intrinsic activity [24]: 0.2; concentration at 3 h [25]: 7540 nM; concentration at 3 h [26]: 3920 nM; Kp at 3 h [27]: 0.9; Activity (Rattus norvegicus [28]): Dose-dependent effect; Activity (Rattus norvegicus [29]): Active; Activity (Rattus norvegicus [30]): 24%; Activity (Rattus norvegicus [31]): 12%; Activity (Rattus norvegicus [32]): Non-Toxic; Activity (Rattus norvegicus [33]): Non-Toxic
Cc1cc2c(cc1C(F)(F)F)N(C(=O)Nc1ccc(Oc3cccnc3C)nc1)CC2 [SB-243213] |  |  |  |  |  |  |  |  |  |  |  |  |  |  |  | Activity (Rattus norvegicus [34]): 15%
Cc1nc(-c2cccc3ccccc23)sc1C(=O)N1CCN(C)CC1 | > 10 | > 10 | 0.8 | 0.043 to 0.123 |  |  |  |  |  |  |  |  |  |  |  | EC50 [35]: 0.13 µM
